{
  "source": "the RNAGym collection of RNA variant scans (doi:10.1038/s41586-018-0170-7)",
  "parents": {"B1": {"name": "tRNA (parent)", "chain": "GUUCCGUUGGCGUAAUGGUAACGCGUCUCCCUCCUAAGGAGAAGACUGCGGGUUCGAGUCCCGUACGGAACG"}},
  "data": [
    {"variants_of": "B1", "assay": "yeast fitness, log relative to wild type (ln ratio); higher = fitter; tRNA-Arg(CCU), competitive growth, 37 C, 1 M NaCl", "procedure,_shortened": "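BY4742 cells without the chromosomal tRNA-Arg(CCU) gene carried a combinatorial variant library on a HIS3 centromeric plasmid, from two independent transformations. After 4 generations in SC-HIS at 30 °C, pools spent ~6.5 generations (~26.5 h) in SC-HIS 1M NaCl at 37 °C, giving three outputs per input, and 125 bp paired-end Illumina reads counted the variants. Fitness is the natural log of each genotype's generations over the wild type's, with generations taken as OD-scaled log2 output/input frequency weighted by inverse variance across replicates.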", "values": [
      {"variant": "AGUCCUUUGGCGUAAUGGUAACGCGUCUCCCUCCUAAGGAGACGACUGCGGGUUCGAGUCCCGUAUGGGUUG", "note": "[G1A U2G G6U A43C C66U A69G A70U C71U]", "yeast fitness (ln)": -0.4},
      {"variant": "AGUCCUUUGGCGUAAUGGUAACGCGUCUCCCUCCUAAGGAGACGACUGCGGGUUCGAGUCCCGUACGGAGCG", "note": "[G1A U2G G6U A43C A70G]", "yeast fitness (ln)": -0.263},
      {"variant": "AGUCCUUUGGCGUAAUGGUAACGCGUCUCCCUCCUAAGGAGACGACUGCGGGUUCGAGUCCCGUACGGAUCG", "note": "[G1A U2G G6U A43C A70U]", "yeast fitness (ln)": -0.257},
      {"variant": "AGUCCUUUGGCGUAAUGGUAACGCGUCUCCCUCCUAAGGAGACGACUGCGGGUUCGAGUCCCGUAUGGAUUG", "note": "[G1A U2G G6U A43C C66U A70U C71U]", "yeast fitness (ln)": -0.237},
      {"variant": "AGUCCUUUGGCGUAAUGGUAACGCGUCUCCCUCCUAAGGAGACGACUGCGGGUUCGAGUCCCGUACGGAGUG", "note": "[G1A U2G G6U A43C A70G C71U]", "yeast fitness (ln)": -0.323},
      {"variant": "AGUCCUUUGGCGUAAUGGUAACGCGUCUCCCUCCUAAGGAGACGAUUGCGGGUUCGAGUCCCGUAAGGGUCG", "note": "[G1A U2G G6U A43C C46U C66A A69G A70U]", "yeast fitness (ln)": -0.256},
      {"variant": "AGUCCUUUGGCGUAAUGGUAACGCGUCUCCCUCCUAAGGAGACGAUUGCGGGUUCGAGUCCCGUAAGGAAUG", "note": "[G1A U2G G6U A43C C46U C66A C71U]", "yeast fitness (ln)": -0.234},
      {"variant": "AGUCCUUUGGCGUAAUGGUAACGCGUCUCCCUCCUAAGGAGACGACUGCGGGUUCGAGUCCCGUAAGGGGUG", "note": "[G1A U2G G6U A43C C66A A69G A70G C71U]", "yeast fitness (ln)": -0.412},
      {"variant": "AGUCCUUUGGCGUAAUGGUAACGCGUCUCCCUCCUAAGGAGACGACUGCGGGUUCGAGUCCCGUACGGGUUG", "note": "[G1A U2G G6U A43C A69G A70U C71U]", "yeast fitness (ln)": -0.428},
      {"variant": "AGUCCUUUGGCGUAAUGGUAACGCGUCUCCCUCCUAAGGAGACGAUUGCGGGUUCGAGUCCCGUACGGAGCG", "note": "[G1A U2G G6U A43C C46U A70G]", "yeast fitness (ln)": -0.235},
      {"variant": "AGUCCUUUGGCGUAAUGGUAACGCGUCUCCCUCCUAAGGAGACGAUUGCGGGUUCGAGUCCCGUACGGAUCG", "note": "[G1A U2G G6U A43C C46U A70U]", "yeast fitness (ln)": -0.235},
      {"variant": "AGUCCUUUGGCGUAAUGGUAACGCGUCUCCCUCCUAAGGAGACGACUGCGGGUUCGAGUCCCGUACGGGGCG", "note": "[G1A U2G G6U A43C A69G A70G]", "yeast fitness (ln)": -0.277},
      {"variant": "AGUCCUUUGGCGUAAUGGUAACGCGUCUCCCUCCUAAGGAGACGACUGCGGGUUCGAGUCCCGUACGGGUCG", "note": "[G1A U2G G6U A43C A69G A70U]", "yeast fitness (ln)": -0.456},
      {"variant": "AGUCCUUUGGCGUAAUGGUAACGCGUCUCCCUCCUAAGGAGACGAUUGCGGGUUCGAGUCCCGUAAGGAGUG", "note": "[G1A U2G G6U A43C C46U C66A A70G C71U]", "yeast fitness (ln)": -0.153},
      {"variant": "AGUCCUUUGGCGUAAUGGUAACGCGUCUCCCUCCUAAGGAGACGACUGCGGGUUCGAGUCCCGUAUGGGGUG", "note": "[G1A U2G G6U A43C C66U A69G A70G C71U]", "yeast fitness (ln)": -0.368},
      {"variant": "AGUCCUUUGGCGUAAUGGUAACGCGUCUCCCUCCUAAGGAGACGAUUGCGGGUUCGAGUCCCGUACGGAACG", "note": "[G1A U2G G6U A43C C46U]", "yeast fitness (ln)": -0.117},
      {"variant": "AGUCCUUUGGCGUAAUGGUAACGCGUCUCCCUCCUAAGGAGACGACUGCGGGUUCGAGUCCCGUACGGGAUG", "note": "[G1A U2G G6U A43C A69G C71U]", "yeast fitness (ln)": -0.537},
      {"variant": "AGUCCUUUGGCGUAAUGGUAACGCGUCUCCCUCCUAAGGAGAAGACUGCGGGUUCGAGUCCCGUACGGAACG", "note": "[G1A U2G G6U]", "yeast fitness (ln)": -0.102},
      {"variant": "AGUCCAUUGGCGUAAUGGUAACGCGUCUCCCUCCUAAGGAGAAGACUGCGGGUUCGAGUCCCGUAUGGAUUG", "note": "[G1A U2G G6A C66U A70U C71U]", "yeast fitness (ln)": -0.0116},
      {"variant": "AGUCCUUUGGCGUAAUGGUAACGCGUCUCCCUCCUAAGGAGACGAUUGCGGGUUCGAGUCCCGUAAGGAUCG", "note": "[G1A U2G G6U A43C C46U C66A A70U]", "yeast fitness (ln)": -0.303},
      {"variant": "AGUCCUUUGGCGUAAUGGUAACGCGUCUCCCUCCUAAGGAGACGAUUGCGGGUUCGAGUCCCGUAAGGAGCG", "note": "[G1A U2G G6U A43C C46U C66A A70G]", "yeast fitness (ln)": -0.178},
      {"variant": "AGUCCUUUGGCGUAAUGGUAACGCGUCUCCCUCCUAAGGAGACGAUUGCGGGUUCGAGUCCCGUACGGAAUG", "note": "[G1A U2G G6U A43C C46U C71U]", "yeast fitness (ln)": -0.335},
      {"variant": "AGUCCAUUGGCGUAAUGGUAACGCGUCUCCCUCCUAAGGAGAAGACUGCGGGUUCGAGUCCCGUAAGGAUUG", "note": "[G1A U2G G6A C66A A70U C71U]", "yeast fitness (ln)": -0.119},
      {"variant": "AGUCCUUUGGCGUAAUGGUAACGCGUCUCCCUCCUAAGGAGACGAUUGCGGGUUCGAGUCCCGUAUGGAGCG", "note": "[G1A U2G G6U A43C C46U C66U A70G]", "yeast fitness (ln)": -0.344},
      {"variant": "AGUCCUUUGGCGUAAUGGUAACGCGUCUCCCUCCUAAGGAGACGAUUGCGGGUUCGAGUCCCGUAUGGAUCG", "note": "[G1A U2G G6U A43C C46U C66U A70U]", "yeast fitness (ln)": -0.275},
      {"variant": "AGUCCUUUGGCGUAAUGGUAACGCGUCUCCCUCCUAAGGAGACGACUGCGGGUUCGAGUCCCGUACGGAUUG", "note": "[G1A U2G G6U A43C A70U C71U]", "yeast fitness (ln)": -0.41},
      {"variant": "AGUCCAUUGGCGUAAUGGUAACGCGUCUCCCUCCUAAGGAGAAGAUUGCGGGUUCGAGUCCCGUAUGGAAUG", "note": "[G1A U2G G6A C46U C66U C71U]", "yeast fitness (ln)": -0.301},
      {"variant": "AGUCCAUUGGCGUAAUGGUAACGCGUCUCCCUCCUAAGGAGAAGAUUGCGGGUUCGAGUCCCGUACGGAAUG", "note": "[G1A U2G G6A C46U C71U]", "yeast fitness (ln)": -0.247},
      {"variant": "AGUCCUUUGGCGUAAUGGUAACGCGUCUCCCUCCUAAGGAGACGAUUGCGGGUUCGAGUCCCGUAAGGGGUG", "note": "[G1A U2G G6U A43C C46U C66A A69G A70G C71U]", "yeast fitness (ln)": -0.378},
      {"variant": "AGUCCUUUGGCGUAAUGGUAACGCGUCUCCCUCCUAAGGAGACGACUGCGGGUUCGAGUCCCGUAUGGAGUG", "note": "[G1A U2G G6U A43C C66U A70G C71U]", "yeast fitness (ln)": -0.419},
      {"variant": "AGUCCAUUGGCGUAAUGGUAACGCGUCUCCCUCCUAAGGAGAAGACUGCGGGUUCGAGUCCCGUAUGGGGUG", "note": "[G1A U2G G6A C66U A69G A70G C71U]", "yeast fitness (ln)": -0.366},
      {"variant": "AGUCCUUUGGCGUAAUGGUAACGCGUCUCCCUCCUAAGGAGACGAUUGCGGGUUCGAGUCCCGUACGGGGCG", "note": "[G1A U2G G6U A43C C46U A69G A70G]", "yeast fitness (ln)": -0.334},
      {"variant": "AGUCCUUUGGCGUAAUGGUAACGCGUCUCCCUCCUAAGGAGACGAUUGCGGGUUCGAGUCCCGUACGGGUCG", "note": "[G1A U2G G6U A43C C46U A69G A70U]", "yeast fitness (ln)": -0.354},
      {"variant": "AGUCCUUUGGCGUAAUGGUAACGCGUCUCCCUCCUAAGGAGACGACUGCGGGUUCGAGUCCCGUAAGGGUUG", "note": "[G1A U2G G6U A43C C66A A69G A70U C71U]", "yeast fitness (ln)": -0.351},
      {"variant": "AGUCCAUUGGCGUAAUGGUAACGCGUCUCCCUCCUAAGGAGAAGACUGCGGGUUCGAGUCCCGUACGGAAUG", "note": "[G1A U2G G6A C71U]", "yeast fitness (ln)": -0.136},
      {"variant": "AGUCCAUUGGCGUAAUGGUAACGCGUCUCCCUCCUAAGGAGAAGAUUGCGGGUUCGAGUCCCGUAUGGAUUG", "note": "[G1A U2G G6A C46U C66U A70U C71U]", "yeast fitness (ln)": -0.00784},
      {"variant": "AGUCCUUUGGCGUAAUGGUAACGCGUCUCCCUCCUAAGGAGACGAUUGCGGGUUCGAGUCCCGUAAGGAUUG", "note": "[G1A U2G G6U A43C C46U C66A A70U C71U]", "yeast fitness (ln)": -0.0885}
    ]}
  ]
}
